The source made the active and inactive calls. The rule behind the calls is not given here.
Key:
[1] = biological target: T1, Protein deacetylase HDAC6 (Homo sapiens, UniProt Q9UBN7); test: Inhibition of recombinant HDAC6 (unknown origin) expressed in Escherichia coli BL21(DE3) after 60 mins using trichostatin A by label-free mass spectrometry-based SAMDI assay
T1 sequence (Q9UBN7 whole entry): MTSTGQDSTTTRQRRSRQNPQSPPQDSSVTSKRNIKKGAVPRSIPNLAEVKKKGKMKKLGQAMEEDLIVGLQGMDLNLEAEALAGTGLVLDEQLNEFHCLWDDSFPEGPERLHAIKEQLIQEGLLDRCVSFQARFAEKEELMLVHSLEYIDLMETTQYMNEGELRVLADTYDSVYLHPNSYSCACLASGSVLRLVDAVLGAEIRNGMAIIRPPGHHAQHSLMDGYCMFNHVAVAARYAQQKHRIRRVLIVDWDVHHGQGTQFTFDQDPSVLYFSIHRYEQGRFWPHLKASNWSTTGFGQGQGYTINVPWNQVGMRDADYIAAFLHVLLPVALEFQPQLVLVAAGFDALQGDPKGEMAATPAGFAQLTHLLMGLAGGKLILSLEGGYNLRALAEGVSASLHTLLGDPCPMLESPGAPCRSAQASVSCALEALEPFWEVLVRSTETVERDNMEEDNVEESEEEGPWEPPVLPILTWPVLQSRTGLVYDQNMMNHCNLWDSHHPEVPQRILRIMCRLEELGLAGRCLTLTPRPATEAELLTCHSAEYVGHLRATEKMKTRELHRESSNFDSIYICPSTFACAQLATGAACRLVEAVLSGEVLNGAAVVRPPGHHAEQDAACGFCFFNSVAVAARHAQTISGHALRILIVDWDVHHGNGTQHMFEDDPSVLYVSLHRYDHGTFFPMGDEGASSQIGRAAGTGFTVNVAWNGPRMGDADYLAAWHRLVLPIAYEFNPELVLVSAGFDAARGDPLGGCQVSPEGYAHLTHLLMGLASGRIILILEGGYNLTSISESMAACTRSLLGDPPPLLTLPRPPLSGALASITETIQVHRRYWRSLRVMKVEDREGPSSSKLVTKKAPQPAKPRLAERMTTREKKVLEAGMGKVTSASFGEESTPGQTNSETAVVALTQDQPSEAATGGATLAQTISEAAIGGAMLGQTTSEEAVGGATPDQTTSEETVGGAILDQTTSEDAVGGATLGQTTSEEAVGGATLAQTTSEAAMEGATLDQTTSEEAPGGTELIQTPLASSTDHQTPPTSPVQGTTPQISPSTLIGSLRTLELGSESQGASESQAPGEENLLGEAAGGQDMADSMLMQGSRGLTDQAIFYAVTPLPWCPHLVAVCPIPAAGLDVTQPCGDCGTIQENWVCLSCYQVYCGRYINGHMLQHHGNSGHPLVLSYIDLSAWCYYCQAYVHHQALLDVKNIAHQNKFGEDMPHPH

Histone deacetylase 1 [2] = biological target: T2, Histone deacetylase 1 (Homo sapiens, UniProt Q13547); test: Inhibition of recombinant HDAC1 (unknown origin) expressed in Escherichia coli BL21(DE3) after 60 mins using trichostatin A by label-free mass spectrometry-based SAMDI assay
T2 sequence (Q13547 whole entry): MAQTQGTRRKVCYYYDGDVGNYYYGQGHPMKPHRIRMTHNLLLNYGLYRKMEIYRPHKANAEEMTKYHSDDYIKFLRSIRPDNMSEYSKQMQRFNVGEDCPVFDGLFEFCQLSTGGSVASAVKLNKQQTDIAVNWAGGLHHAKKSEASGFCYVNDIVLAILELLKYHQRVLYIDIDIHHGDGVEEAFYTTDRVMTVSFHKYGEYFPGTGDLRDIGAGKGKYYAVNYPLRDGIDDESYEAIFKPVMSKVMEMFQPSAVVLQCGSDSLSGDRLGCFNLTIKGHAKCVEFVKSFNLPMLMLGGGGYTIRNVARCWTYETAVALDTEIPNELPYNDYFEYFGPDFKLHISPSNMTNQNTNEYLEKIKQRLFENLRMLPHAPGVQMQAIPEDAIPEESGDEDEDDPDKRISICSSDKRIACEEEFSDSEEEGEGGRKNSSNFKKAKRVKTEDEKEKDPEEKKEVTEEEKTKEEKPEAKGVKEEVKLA

MCF7 = test: Cytotoxicity against human MCF7 cells after 72 hrs by MTS assay; type: functional, cell-based; conditions: Homo sapiens, MCF7, 72 h; read-out: IC50
How it was run: (§1)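 Cells kept in DMEM with 10% FBS and 1% penicillin-streptomycin, seeded in 96-well plates for 24 h, then exposed to a range of drug concentrations for 72 h at 0.1% DMSO; viability read by MTS assay per manufacturer's protocol.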

[3] = Selectivity ratio of IC50 for African green monkey Vero cells to IC50 for human MCF7 cells; type: ADME, cell-based; conditions: Vero cells and MCF7 cells, read-out: Ratio IC50
How it was run: (§2)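 Cell viability (MTS) was measured in A549, MCF-7 and Vero cells kept in DMEM with 10% FBS and 1% penicillin-streptomycin. Cells were plated 24 h before drug, then exposed to a range of concentrations for 72 h, with DMSO held at 0.1%. The ratio divides the Vero IC50 by the IC50 for the tumour line, both from this assay.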

Vero = test: Cytotoxicity against African green monkey Vero cells after 72 hrs by MTS assay; type: cell-based; conditions: Chlorocebus sabaeus; how it was run: as §1
Histone deacetylase 8 = biological target: T3, Histone deacetylase 8 (Homo sapiens, UniProt Q9BY41); test: Inhibition of recombinant HDAC8 (unknown origin) expressed in Escherichia coli BL21(DE3) after 60 mins using trichostatin A by label-free mass spectrometry-based SAMDI assay
T3 sequence (Q9BY41 whole entry): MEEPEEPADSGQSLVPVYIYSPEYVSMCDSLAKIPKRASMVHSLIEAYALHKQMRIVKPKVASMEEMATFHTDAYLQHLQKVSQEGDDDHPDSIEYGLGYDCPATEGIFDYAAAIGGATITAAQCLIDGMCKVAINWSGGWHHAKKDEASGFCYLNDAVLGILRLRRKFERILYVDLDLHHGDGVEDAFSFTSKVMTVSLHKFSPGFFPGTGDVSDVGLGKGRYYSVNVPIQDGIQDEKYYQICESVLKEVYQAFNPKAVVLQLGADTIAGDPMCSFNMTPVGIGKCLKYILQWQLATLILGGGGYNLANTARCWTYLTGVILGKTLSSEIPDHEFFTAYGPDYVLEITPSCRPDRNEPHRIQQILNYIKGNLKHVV

A549 = test: Cytotoxicity against human A549 cells after 72 hrs by MTS assay; type: functional, cell-based; conditions: Homo sapiens, A549, 72 h; read-out: IC50; how it was run: as §1
[4] = Selectivity ratio of IC50 for African green monkey Vero cells to IC50 for human A549 cells; type: ADME, cell-based; conditions: Vero cells and A549 cells, read-out: Ratio IC50; how it was run: as §2
BEAS-2B [5] = test: Antiinflammatory activity in human BEAS2B cells assessed as inhibition of NTHi-induced IL-1alpha mRNA expression at 1 uM treated 2 hrs before NTHi stimulation measured after 1.5 hrs by Q-PCR analysis; type: functional, cell-based
How it was run: (§3)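 BEAS-2B cells pretreated 2 h with inhibitor at 1 μM, then stimulated 1.5 h with NTHi; PBS-treated cells as unstimulated control. Total RNA isolated with TRIzol, reverse transcribed, and TNF-α, IL-1α, IL-1β mRNA quantified by SYBR Green real-time PCR with 500 nM primers, reactions in triplicate; mean of n=3, representative of three independent experiments.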

BEAS-2B [6] = test: Antiinflammatory activity in human BEAS2B cells assessed as inhibition of NTHi-induced TNFalpha mRNA expression at 1 uM treated 2 hrs before NTHi stimulation measured after 1.5 hrs by Q-PCR analysis; type: functional, cell-based; how it was run: as §3
BEAS-2B [7] = test: Antiinflammatory activity in human BEAS2B cells assessed as inhibition of NTHi-induced IL-1beta mRNA expression at 1 uM treated 2 hrs before NTHi stimulation measured after 1.5 hrs by Q-PCR analysis; type: functional, cell-based; how it was run: as §3
Homo sapiens = species: Homo sapiens; conditions: at 1 µM
[8] = Inhibition of NTHi-induced NF-kappaB activation in human BEAS-2B cells treated 1 hr before NTHi stimulation measured after 5 hrs by luciferase assay; type: cell-based; conditions: Homo sapiens, BEAS-2B; read-out: IC50
Histone deacetylase 1 [9] = biological target: T2, Histone deacetylase 1; test: Inhibition of recombinant HDAC1 (unknown origin) expressed in Escherichia coli BL21(DE3) at 10 uM after 60 mins using trichostatin A by label-free mass spectrometry-based SAMDI assay

SMILES | IC50 [1] [nM] | IC50 (Histone deacetylase 1 [2]) [nM] | IC50 (MCF7) [nM] | selectivity ratio [3] | IC50 (Vero) [nM] | IC50 (Histone deacetylase 8) [nM] | IC50 (A549) [nM] | selectivity ratio [4] | inhibition (BEAS-2B [5]) | inhibition (BEAS-2B [6]) | inhibition (BEAS-2B [7]) | Imax (Homo sapiens) [%] | IC50 [8] [nM] | inhibition (Histone deacetylase 1 [9]) [%]
CC[C@H]1OC(=O)[C@H](C)C(=O)[C@H](C)[C@@H](O[C@@H]2O[C@H](C)C[C@H](N(C)Cc3cccc(-c4cn(CCCCCCC(=O)NO)nn4)c3)[C@H]2O)[C@@](C)(OC)C[C@@H](C)C2=NCCN3C(=O)O[C@@]1(C)[C@H]3[C@H]2C | 3.76 | 54.5 | 860 | 23 | > 20000 | 310 | 7480 | 2.7 | – | – | – | – | – | –
CC[C@@H]1OC(=O)[C@@H](C)[C@H](O[C@H]2C[C@@](C)(OC)[C@](O)(CN(C)Cc3ccc(-c4cn(CCCCCCC(=O)NO)nn4)cc3)[C@H](C)O2)[C@H](C)[C@H](O[C@@H]2O[C@H](C)C[C@H](N(C)C)[C@H]2O)[C@@](C)(OC)C[C@H](C)C(=O)[C@@H](C)[C@@H](O)[C@@]1(C)O | 2.85 | 23.9 | 690 | – | 1550 | 1840 | 990 | – | Active | Active | Active | 35.6 | 197 | –
CC[C@H]1OC(=O)[C@H](C)C(=O)[C@H](C)[C@@H](O[C@@H]2O[C@H](C)C[C@H](N(C)Cc3ccc(-c4cn(CCCCCCC(=O)NO)nn4)cc3)[C@H]2O)[C@@](C)(OC)C[C@@H](C)C2=NCCN3C(=O)O[C@@]1(C)[C@H]3[C@H]2C | 6.99 | 20.8 | 1980 | – | – | 1500 | 2190 | – | Active | Active | Active | 35.3 | 47.2 | –
CC[C@@H]1OC(=O)[C@@H](C)[C@H](O[C@H]2C[C@@](C)(OC)[C@@H](O)[C@H](C)O2)[C@@H](C)[C@H](O[C@H]2O[C@@H](C)C[C@@H](N(C)C)[C@@H]2O)[C@](C)(O)C[C@H](C)CN(Cc2ccc(-c3cn(CCCCCCC(=O)NO)nn3)cc2)[C@H](C)[C@H](O)[C@@]1(C)O | 4.72 | 16.1 | 6300 | – | 6660 | 1700 | 8280 | – | Active | Active | Active | 31.4 | 244 | –
CC[C@H]1OC(=O)[C@H](C)[C@@H](O[C@@H]2C[C@](C)(OC)[C@@](O)(CN(C)Cc3ccc(-c4cn(CCCC(=O)NO)nn4)cc3)[C@@H](C)O2)[C@@H](C)[C@@H](O[C@H]2O[C@@H](C)C[C@@H](N(C)C)[C@@H]2O)[C@](C)(OC)C[C@@H](C)C(=O)[C@H](C)[C@H](O)[C@]1(C)O | 361 | > 10000 | – | – | – | 2530 | – | – | – | – | – | – | – | 27

— ChEMBL document CHEMBL3734738, “A structure-activity relationship of non-peptide macrocyclic histone deacetylase inhibitors and their anti-proliferative and anti-inflammatory activities” (Bioorg Med Chem, 2015)
